Sampled rows, rich in hits. Any-hit rate of the full collection: about 1.4%.
NR2E3 ag-1: activates human photoreceptor nuclear receptor NR2E3; Q9Y5X4; GST-NR2E3/biotin-RetCOR TR-FRET, 1536-well; inhibition of corepressor binding, % at 4.78 µM; actives 0.12% (n = 320,000);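 active means percent inhibition above the cutoff of mean plus 3 SD of all tested compounds, set per screening campaign, cut at about 20% in these data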
Target sequence (Q9Y5X4 whole entry, looked up): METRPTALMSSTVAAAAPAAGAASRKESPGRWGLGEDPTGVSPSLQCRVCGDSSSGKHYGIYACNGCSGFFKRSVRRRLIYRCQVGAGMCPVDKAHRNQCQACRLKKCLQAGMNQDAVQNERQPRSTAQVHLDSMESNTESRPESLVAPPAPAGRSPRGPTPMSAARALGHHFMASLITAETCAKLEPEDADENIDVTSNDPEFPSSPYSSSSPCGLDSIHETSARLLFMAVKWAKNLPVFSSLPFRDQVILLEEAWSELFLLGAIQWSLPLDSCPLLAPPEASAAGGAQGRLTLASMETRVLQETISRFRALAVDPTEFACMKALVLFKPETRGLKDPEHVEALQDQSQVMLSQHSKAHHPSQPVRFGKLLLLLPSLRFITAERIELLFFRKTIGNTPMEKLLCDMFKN
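system = GST-tagged NR2E3 plus biotinylated RetCOR corepressor | input = 1.35 nM GST-NR2E3 | also added = 7 nM biotin-RetCOR | schedule = 5 h incubation at 4 °C | measured by = TR-FRET with europium anti-GST and streptavidin-D2, 340 nm excitation | read-out = percent loss of FRET ratio relative to control wells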
NR1D1 modulator: modulates human Rev-erb alpha binding to DNA; Rev-erbα–FITC-DNA binding, fluorescence polarization, 90 min; activity, % at 10 µM; AID 1259318; actives 0.79% (n = 370,000);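 active means activity above about 14%, limit read from the data; passing the limit was not always enough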
PG9 binder: binds the HIV-1 gp120 antibody PG9; TR-FRET gp120-PG9 antibody binding; actives 0.43% (n = 360,000); AID 624416; inhibition, % at 6.7 µM; in the data active means inhibition above about 8.5%
NR2E3 ag-2: agonists of human NR2E3 nuclear receptor; CHO-S Gal4-NCOR/VP16-NR2E3 two-hybrid, luciferase; AID 602229; actives 0.35% (n = 360,000); inhibition of corepressor binding, % at 3.98 µM;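 active means inhibition above the mean of all tested compounds plus 3 SD, cut at about 70% in these data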;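 further: higher means lower luciferase signal from less NR2E3 corepressor binding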
Rev-erbA confirm: confirmation of modulators of human Rev-erb alpha DNA binding; AID 1259319; actives 61% (n = 3,000); shares compounds with NR1D1 modulator; activation, % at 25 µM; Rev-erb alpha FITC-DNA binding, fluorescence polarization, 90 min;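 active means activation at or above a set limit, or at least 3 SD above the negative control mean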
RORg counter: affects RORgamma DNA binding in a Rev-erb alpha counter-screen. shares compounds with NR1D1 modulator. purified RORgamma protein-FITC-DNA binding, fluorescence polarization. IC50, µM. actives 8% (n = 910). AID 1259320;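 active means Compounds whose fitted half-maximal concentration for disrupting protein-DNA binding is below 10 micromolar; the record names Rev-erb in its text, so the target is in doubt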
Large screens that a line does not name were inactive (follow-up assays come after a bar, where shown).

O=C1Nc2ccccc2N(O)N1c1ccc(S(=O)(=O)N2CCCCCC2)cc1	none
CSc1nc(N)nc(SCC(=O)c2ccccc2)c1C#N	none
CCCn1c(-c2cccs2)nc2c1c(=O)[nH]c(=O)n2Cc1ccccc1	NR1D1 modulator 22.7 | Rev-erbA confirm inactive
COc1ccc(C(=O)NCCNc2nc3cc(C)cc(C)c3cc2C#N)nc1	NR1D1 modulator 23 (no result: NR2E3 ag-1, NR2E3 ag-2) | Rev-erbA confirm 45 | RORg counter inactive
COc1ccc(CNC(=O)C(C#N)c2nc3ccccc3nc2N2CCCC2)cc1 (centres undefined)	NR1D1 modulator 41.9 | Rev-erbA confirm 23.0
COc1cccc(CN2CCNC(=O)C2CC(=O)NC2CCOCC2)c1OC (centres undefined)	none
CCc1ccc([C@H]2[C@@H]3C(=O)C[C@@H]4C(=O)N(C)C(=O)[C@@H]4[C@@H]3CN2S(=O)(=O)c2ccc(C)cc2)cc1	NR1D1 modulator 16 (no result: NR2E3 ag-1) | Rev-erbA confirm inactive
O=C(O)c1nc2nc(Cl)c(Cl)nc2[nH]1	none
COc1ccc(S(=O)(=O)N2CCCCC2)cc1NS(=O)(=O)c1ccccc1F	none
CCNC(=O)C[C@H]1CC[C@H]2[C@@H](COc3ccc(NC(=O)c4ccc5c(c4)OCO5)cc3C(=O)N2C)O1	NR1D1 modulator 141.2 (no result: NR2E3 ag-1, PG9 binder, NR2E3 ag-2) | Rev-erbA confirm 47.6 | RORg counter inactive
COc1cc2c(=O)n(CCC(=O)NCC3CCCO3)c(=O)n(CC(=O)Nc3ccc(C)cc3)c2cc1OC (centres undefined)	none
CCC(=O)c1cn(CC(=O)Nc2cccc(OC)c2)c2ccccc12	NR1D1 modulator 26 | Rev-erbA confirm inactive
CC(=O)c1cccc(NC(=O)c2csc(-n3nc(C)cc3C(F)(F)F)n2)c1	NR1D1 modulator 78 | Rev-erbA confirm 70 | RORg counter inactive
CNC(=O)C[C@H]1CC[C@H]2[C@@H](COc3ccc(NC(=O)Nc4ccccc4)cc3C(=O)N2C)O1	NR1D1 modulator 27.7 (no result: NR2E3 ag-1, PG9 binder, NR2E3 ag-2) | Rev-erbA confirm 14.0
COc1cccc(NC(=O)CSc2nc3ccccc3c3nc4ccccc4n23)c1	NR1D1 modulator 54 | Rev-erbA confirm inactive
C[C@H]1[C@@H](NC(=O)c2cccc(C(F)(F)F)c2)CC[C@@]23CCCN2C(=O)CCC[C@@H]13	none (no result: NR2E3 ag-1, PG9 binder, NR2E3 ag-2)
CN(C)C(=O)CSc1cnc2ccccc2n1	none
COc1ccc(Cn2ccc3ccc(-c4ccc5ccn(C(=O)c6ccccc6OC)c5c4)cc32)cc1	NR1D1 modulator 71 (no result: NR2E3 ag-1, PG9 binder, NR2E3 ag-2) | Rev-erbA confirm 63 | RORg counter inactive
COC(=O)c1c(-c2cccc(C)c2)csc1NC(=O)C1CCCO1 (centres undefined)	NR1D1 modulator 24 | Rev-erbA confirm 27
COc1ccc(C2=NN(C(=O)CSc3ncccn3)C(c3cccc(OC)c3OC)C2)cc1 (centres undefined)	NR1D1 modulator 38.9 | Rev-erbA confirm 33.0 | RORg counter inactive
COc1ccc(-c2cc(-c3ccc(C)cc3)nc(SCc3nnc(-c4ccccc4)o3)c2C#N)cc1OC	NR1D1 modulator 80 | Rev-erbA confirm 37 | RORg counter inactive
COc1cc(/C=N/NC(=O)CC2(C)OCCO2)cc(Br)c1O	NR1D1 modulator 71 | Rev-erbA confirm inactive
O=C(CCCn1c(=S)[nH]c2cc3c(cc2c1=O)OCO3)NCCc1ccccc1Cl	NR1D1 modulator 27 | Rev-erbA confirm 22
O=C1CN(c2cc(Cl)cc(Cl)c2)C(=O)CN1/N=C/c1cccnc1	none
CC(=O)c1ccc(NC(=O)c2cc(C)no2)cc1	none
Cc1nc2ccccc2c2nc3ccccc3n12	none
Cc1ccc(-n2nnnc2SCC(=O)Nc2ccc3c(c2)OCCO3)cc1C	none
CCCNC(=O)c1ccc(N2CCC3(CC2)CC(c2ccccc2)=NO3)c(NC(=O)c2cccc(OC)c2)c1	NR1D1 modulator 20 | Rev-erbA confirm inactive
N#Cc1cn(CC(=O)N2CCCC2)c2ccccc12	none
COc1ccccc1NC(=O)Cn1c(=O)n(-c2ccccc2)c(=O)c2oc3ccccc3c21	NR1D1 modulator 20 | Rev-erbA confirm 23
CCOc1ncccc1C(=O)OCc1cc(=O)oc2c(C)c(C)ccc12	NR1D1 modulator 34.2 (no result: NR2E3 ag-1) | Rev-erbA confirm inactive
O=C(Nc1ccc(Cl)cc1)Nc1nnc(-c2ccncc2)s1	none
O=C(CCn1c(=O)c2cccn2c2ccccc21)Nc1ccc(F)cc1	none
Cc1nc(C)c(-c2ccc(SCC(=O)Nc3cccc(Cl)c3)nn2)s1	NR1D1 modulator 24 | Rev-erbA confirm inactive
COc1ccc(C2=NN(C(=O)CSc3nc(=O)n4cccc(C)c4n3)C(c3ccc(C)cc3)C2)cc1 (centres undefined)	NR1D1 modulator 39.3 | Rev-erbA confirm inactive
Nc1ncc2c(n1)-c1cc(Cl)ccc1SC2	NR1D1 modulator 34 | Rev-erbA confirm inactive
CCOC(=O)Cn1c(=O)c(-c2ccccc2N)nc2ccccc21	none
O=C(O)c1ccc(NC2=C/C(=N/S(=O)(=O)c3ccccc3)c3ccccc3C2=O)cc1	none (no result: NR2E3 ag-1)
O=C1/C(=C/c2ccc(O)c([N+](=O)[O-])c2)SC(=S)N1Cc1ccccc1	NR1D1 modulator 30 | Rev-erbA confirm inactive
COC(=O)c1cc(OC)c(OC)cc1NC(=S)Nc1cc(Cl)ccc1OC	none
O=C(CC1CS(=O)(=O)CC1CC(=O)Oc1ccccc1F)Oc1ccccc1F (centres undefined)	none
CCCSc1nc(SCC(=O)NCc2ccccc2)c2c3c(sc2n1)COC(C)(CC)C3 (centres undefined)	NR1D1 modulator 77 | Rev-erbA confirm 78 | RORg counter inactive
COC(=O)C[C@@H]1CC[C@@H]2[C@H](COc3ccc(NC(=O)c4ccc5c(c4)OCO5)cc3C(=O)N2C)O1	none (no result: NR2E3 ag-1, PG9 binder, NR2E3 ag-2)
O=C(NCc1ccncc1)C(=O)N/N=C/c1ccc(OCc2ccccc2)cc1	none
Cc1ccc(Cc2c(-c3ccc(Br)cc3)nc3ccc(Br)cn23)cc1	NR1D1 modulator 24 (no result: NR2E3 ag-1) | Rev-erbA confirm 22
Cc1ccccc1Cn1cc(NC(=O)c2cc(-c3cccs3)on2)cn1	NR1D1 modulator 19.8 | Rev-erbA confirm inactive
O=C1CC(c2cccc(Cl)c2)Cc2nc(N3CCN(c4ccccc4)CC3)ncc21 (centres undefined)	NR1D1 modulator 36.7 | Rev-erbA confirm 19.3
CCCCCCSc1cccc(-c2nc3ccc(C)cn3c2NC2CCCCC2)c1	none
CCc1ccc(C(=O)CCC2CCCCC2=O)cc1 (centres undefined)	none (no result: NR1D1 modulator, PG9 binder)
O=[N+]([O-])c1cccc(S(=O)(=O)Nc2nc3ccccc3nc2Nc2cccc(S(=O)(=O)N3CCCCC3)c2)c1	none (no result: NR2E3 ag-1)
CCCCOCCCNC(=O)C[C@@H]1C(=O)N2CCCC3=C2[C@@]1(C(=O)OCC)CCC3	none (no result: NR2E3 ag-1, PG9 binder, NR2E3 ag-2)
COC(=O)c1sccc1NC(=O)C12CC3CC(CC(C3)C1)C2	NR1D1 modulator 25 | Rev-erbA confirm 22
NC(=O)C(c1ccccc1)C1CCCCC1 (centres undefined)	none

High-throughput results deposited in PubChem BioAssay by several laboratories.
